Compound activity from PubChem BioAssay.
T cruzi inh – inhibitors of intracellular T. cruzi growth, primary screen, luminescence, NIH3T3 host cells; T. cruzi beta-gal in NIH3T3, 90 h; inhibition, % (concentration not given with the values); 1.4% of 300,000 active; AID 1885, 2009;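 active = mean inhibition across valid replicates above about 55%, limit read from the data; inconclusive = mean below that limit but half or more replicates reach it; inactive = mean below it, under half of replicates reach it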;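 also: signal also drops with host cell toxicity which is not excluded here; higher percent means less beta-gal luminescence so fewer parasites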
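System: mouse NIH/3T3 fibroblasts infected with β-gal-expressing T. cruzi Tulahuen C4 / Input: NIH/3T3 cells, 5,000 per well / Buffer or medium: Low-serum DMEM with 2% FBS / Probe or stimulus: 5000 reporter trypomastigotes per well / Schedule: ≥90 h infection period, 3 h prior cell attachment / Measured by: GalScreen luminescence, 60 min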
Beta apoptosis – inhibitors of cytokine-induced beta cell apoptosis, primary screen, luminescence; protection from apoptosis, % (no concentration beside the values); 0.8% of 300,000 active; INS-1E cytokine-induced death, ATP luminescence, 48 h; percent of positive-control rescue, neutral wells zero;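 active = Every replicate reaches about 75%, or at least half do and their mean reaches it too, limit read from the data; inconclusive = At least half of replicates reach the limit but their mean does not; inactive = Under half of replicates reach the limit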;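 also: higher means more ATP so stronger rescue from cytokine killing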
Mdm2 MdmX PPI – inhibitors of human Mdm2-MdmX association, primary screen, cell-based, luminescence, split luciferase, SaOS-2, uHTS; inhibition, % at 8 µM; 3% of 330,000 active; AID 485346, 2010; SaOS-2 split-luciferase Mdm2/MdmX complementation; Protein Mdm4 (Homo sapiens) + E3 ubiquitin-protein ligase Mdm2 (Homo sapiens), …;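 active = inhibition of at least 50% at 8 µM in the primary screen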
CSC inhib – cancer stem cell viability inhibitors, primary screen, luminescence. inhibition, % at 7.5 µM. AID 2717, 2010. cancer stem cell-like cells viability. 1.1% of 300,000 active; in the data active = inhibition above about 75%; inconclusive = no clear call, values can overlap the other calls; tested in HMLE shEcad cells
SKKanGAS inh – S. pyogenes SKKanGAS growth inhibitors in kanamycin, primary screen, streptokinase expression inhibitor project, SKKanGAS strain, BacTiter-Glo luminescence; 6 h; inhibition, % at 7.5 µM; 1.3% of 300,000 active;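 active = mean replicate score, as percent of positive control median, at least 50; inconclusive = mean below 50 but one replicate at or above 50; inactive = mean and every replicate below 50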;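 also: strain carries kanamycin resistance gene driven by streptokinase promoter and grows in 40 µg/ml kanamycin; loss of luminescence reflects streptokinase promoter inhibition or plain growth inhibition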
Lmaj promast – Leishmania major promastigote growth inhibition, primary screen; Leishmania major promastigotes, resazurin fluorescence viability; inhibition, % at 10 µM; 9% of 200,000 active; in the data active = inhibition above about 50%;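 also: promastigotes grown with compound for 44 hours at 28 °C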
Mdm2 MdmX conf – Mdm2-MdmX complex disruptors, retested hits, confirmation, luminescence, single concentration. Mdm2-MdmX binding, luminescent assay. inhibition, % at 8 µM. shares compounds with Mdm2 MdmX PPI. 55% of 10,000 active. AID 489028, 2010; in the data active = inhibition above about 40%
FLuc counter – full-length luciferase signal inhibition, confirmation, counter-screen for Mdm2/MdmX interaction inhibitor project, cell-based, single concentration, SaOS-2; shares compounds with Mdm2 MdmX PPI; SaOS-2 full-length luciferase counterscreen, luminescence; inhibition, % at 8 µM; 77% of 6,200 active; AID 504607, 2011;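 active = mean inhibition at 8 µM reaching about 37%, which flags the compound as non-specific, limit read from the data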;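 also: p53-null SaOS-2 cells with luciferase driven by a doxycycline-inducible promoter; compound on cells about two nights before reading with doxycycline added after day one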
Numbers stand for hits; – = inactive; ? = inconclusive; · = no result given. The list is not random: actives were taken first. Their share in the collection is about 9.4%.

SMILES	T cruzi inh	Beta apoptosis	Mdm2 MdmX PPI	CSC inhib	SKKanGAS inh	Lmaj promast	Mdm2 MdmX conf	FLuc counter
O=C(CSc1ncn[nH]1)N1c2ccccc2Sc2ccccc21	–	–	–	–	–	·	·	·
C/C(=N\NC(=O)c1c(Cl)c(C)nn1C)c1cccc(NC(=O)COc2ccc(Cl)cc2)c1	–	–	–	–	–	–	·	·
COc1ccc([N+](=O)[O-])cc1NC(=O)CSCc1ccc(Br)cc1	–	–	51	·	–	–	–	·
Cc1[nH]nc2c1C(c1cc(Br)cs1)C(C#N)=C(N)O2 (centres undefined)	–	–	70	–	–	99	–	·
CCCCCC(=O)Nc1cccc(C2=NOC3(C2)C[C@@H](C(N)=O)N(C(=O)CC(c2ccccc2)c2ccccc2)C3)c1 (some centres undefined)	76	–	53	–	–	·	48	65
Cc1ccc(C(=O)Nc2nc3ccccc3[nH]2)cc1	–	–	64.0	–	·	·	48.8	57.5
CC(C)C1Cc2c(sc3[nH]c(=S)n(Cc4ccccc4)c(=O)c23)CO1 (centres undefined)	–	–	53	139	82	–	–	·
CCN1CCc2c(sc(NC(=O)c3ccc(S(=O)(=O)N4CCOCC4)cc3)c2C(=O)OC)C1	–	–	63.9	–	–	76.5	–	·
COc1ccc(NC(=O)CCN2CCN(Cc3ccccc3)CC2)c(OC)c1	–	–	–	–	–	·	·	·
Cc1ccc(S(=O)(=O)N2C[C@@H]3[C@H]4CC[C@H](C4)[C@@H]3[C@@H](C)[C@@H]2c2cccn2Cc2ccccc2)cc1	·	·	–	·	·	·	·	·
O=C(C1CCC1)N1CCN(S(=O)(=O)c2ccc(Br)cc2Cl)CC1	–	–	–	–	–	·	·	·
O=C(COC(=O)c1nc(Cl)c(Cl)c(Cl)c1Cl)NCc1ccccc1	·	·	54	·	·	·	–	·
O=C(c1cc(-c2cccs2)nn1-c1ccccc1)N1CCN(S(=O)(=O)c2ccccc2)CC1	–	–	55	–	–	·	–	92
COCCN(CCOC)S(=O)(=O)c1ccc(C(=O)Nc2nnc(COC)o2)cc1	–	–	–	–	–	–	·	·
CCc1ccc(-c2nc(SCC(=O)c3c(N)n(C4CC4)c(=O)[nH]c3=O)n[nH]2)cc1	·	–	–	–	·	·	·	·
Cn1cnc([N+](=O)[O-])c1Nc1cccc(O)c1	–	–	–	–	–	–	·	·
CS(=O)(=O)N(CC(=O)NCc1ccco1)c1cccc([N+](=O)[O-])c1	–	–	–	–	–	–	·	·
CCC(=O)Nc1nnc(-c2ccco2)o1	–	–	–	–	–	–	·	·
O=C(N/N=C/c1cccc(C(F)(F)F)c1)C1CCN(c2ncc(C(F)(F)F)cc2Cl)CC1	–	·	64	–	–	–	–	·
c1ccc(OCCOCCN2CCN(C(c3ccccc3)c3ccccc3)CC2)cc1	–	–	52	–	–	–	–	·
CC1(C)CC2CC(C)(CN2C(=O)c2cc(-c3ccccc3O)on2)C1 (centres undefined)	–	–	64	–	–	–	–	67
COc1ccc(Cl)cc1NC(=O)c1nnn(CC(=O)Nc2ccc(C)c(C)c2)c1N	–	·	53	–	–	·	–	·
COc1ccc(C(=O)Nc2ccccc2N2CCN(C(=O)c3ccccc3)CC2)cc1Br	–	–	–	–	–	·	·	·
O=C(O)CCC(=O)Nc1cccc(-c2nc3ccccc3o2)c1	–	·	–	·	–	·	·	·
COc1ccccc1NS(=O)(=O)c1ccc(Cl)c(NC(=S)NC(=O)C2CCCC2)c1	–	–	–	–	–	–	·	·
SMILES	T cruzi inh	Beta apoptosis	Mdm2 MdmX PPI	CSC inhib	SKKanGAS inh	Lmaj promast	Mdm2 MdmX conf	FLuc counter
S=C(NCCN(C1CCCCC1)C1CCCC1)Nc1cccc(Cl)c1	–	–	62.2	–	–	·	–	63.5
COC(=O)c1ccc(C)c(NC(=O)COC(=O)C2CC3CCCC(C2)C3=O)c1 (centres undefined)	–	–	–	–	–	·	·	·
O=C(CCC(=O)c1cccs1)NCCc1ccc(F)cc1	–	·	–	–	–	·	·	·
O=C(Nn1c(-c2ccc(Br)cc2)nc2ccccc2c1=O)c1cccnc1	–	–	–	–	–	–	·	·
CCCOc1ccc(CNC(=O)c2ccc3nc(N4CCOCC4)sc3c2)cc1	–	–	51	–	–	·	–	·
CN(C)C(CNC(=O)c1coc2ccccc2c1=O)c1ccccc1 (centres undefined)	–	·	–	–	–	·	·	·
O=C(CC1C(=O)NCCN1Cc1ccccc1)NCCC1=CCCCC1 (centres undefined)	–	–	–	–	–	·	·	·
Cn1cc(C(c2ccccn2)c2cn(C)c3ccccc23)c2ccccc21	–	–	–	–	–	–	·	·
Nc1c(C(=O)Nc2ccc(F)cc2)sc(=S)n1-c1ccccc1F	–	–	72	–	–	–	–	·
O=C(COc1ccc([N+](=O)[O-])cc1)Nc1nc(-c2ccccn2)cs1	61	·	76	–	57	·	81	–
Cn1nc(CC(=O)Nc2ncc(Br)s2)c2ccccc2c1=O	–	–	59	–	–	–	–	·
Cc1cc(C)n(-c2ccc(C(=O)OCC(=O)NCc3ccc(F)cc3)cc2)n1	–	–	–	·	–	–	·	·
Cc1cccc(NC(=O)NNC(=O)c2ccccn2)c1	·	–	–	–	·	·	·	·
CC[C@@H]1CC=C[C@H]2[C@H]1C(=O)N(Cc1ccccc1)[C@H]2c1cc(C)ccc1F	–	·	54	·	58	·	42	49
Cc1nc(NC(=O)c2cnccn2)ccc1Br	–	–	·	–	–	·	·	·
COc1cc(Br)cc(/C=C/c2ccc3cccc(O)c3n2)c1OC	–	–	65	–	93	·	–	·
CCOc1cc(/C=C2/SC(=O)N(CC(=O)N3CCc4ccccc4C3)C2=O)ccc1OCC(=O)O	–	·	–	–	–	–	·	·
O=[N+]([O-])c1cc(CN2CCN(c3ccccc3)CC2)c(O)c2ncccc12	58	95	75	–	?	100	79	42
CCN(CC)c1ccc(NC(=O)c2ccco2)c(C)c1	–	–	–	–	–	–	·	·
C[C@H]1CN([C@@H](C)CO)C(=O)c2cc(NC(=O)C3CCCCC3)ccc2O[C@H]1CN(C)Cc1ccc(-c2ccccc2)cc1	·	–	81	–	·	·	–	·
